SUMO HTRF inh – blocks human SUMOylation mediated by UBC9. P63279. HTRF SUMOylation assay, SAE1/SAE2 + UBC9, in vitro. inhibition, % at 35 µM. 290,000 compounds, 0.36% hits. AID 2006; in the data active means inhibition above about 50%, passing the limit was not always enough
Target sequence (P63279 whole entry, looked up): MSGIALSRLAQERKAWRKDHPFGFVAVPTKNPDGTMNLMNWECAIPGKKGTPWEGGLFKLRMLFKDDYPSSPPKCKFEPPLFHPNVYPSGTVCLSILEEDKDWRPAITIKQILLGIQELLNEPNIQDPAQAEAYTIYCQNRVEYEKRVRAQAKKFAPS
Fh CTSL1 inh – cathepsin L1 inhibition, PFM18AAP counter-screen. recombinant F. hepatica cathepsin L1, Z-Leu-Arg-MCA fluorescence. 300,000 compounds, 0.49% hits. inhibition, % at 5.96 µM;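 active means inhibition above the mean of all tested compounds plus 3 SD, set per screening campaign, cut at about 17% in these data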;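 further: 0% = plate median of test compound wells and 100% = 1 µM Z-Phe-Ala-diazomethylketone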
IMP-1 inhibitor – inhibitors of Pseudomonas aeruginosa IMP-1 metallo-beta-lactamase; purified IMP-1, nitrocefin hydrolysis, epi-absorbance fluorescence; inhibition, % at 5.6 µM; 290,000 compounds, 0.45% hits;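 active means inhibition above the mean plus 3 SD of all compounds in the same screening run, cut at about 4.5% in these data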;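 further: 0% = IMP-1 with DMSO and 100% = DMSO wells lacking enzyme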
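System: purified IMP-1 / Input: IMP-1 dispensed at 0.2 nM / Medium: 50 mM HEPES pH 7.1, 50 µM ZnSO4, 0.05% Brij 35 / Timing: 15 min enzyme–compound preincubation, then 25 min nitrocefin reaction, 25 °C / Technique: plate fluorescence quenching by hydrolysis product, ex 480/em 530 nm / Repeats: singlicate testing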
T cell HTS – T cell immune modulators affecting CD8 T cell-vesicle binding; 2C CD8+ T cell-vesicle binding, flow cytometry; hits give low values; AID 2052; 330,000 compounds, 0.068% hits; response (vesicle binding), % at 7 µM;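 active means response, share of CD8 T cells binding vesicles, and their 90th percentile fluorescence all below set limits, cut at about 80% in these data, passing the limit was not always enough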;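 further: values below 100% mean blocked vesicle binding to the CD8+ T cells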
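Material: murine 2C transgenic CD8+ T lymphocytes / Also added: QL9-peptide-loaded Drosophila micro-vesicles bearing Ld, ICAM-1 and B7-1 / Schedule: binding step 1.5 h, 37 °C, antibody labelling 20 min, ice / Signal: flow cytometry, PE anti-B7-1 (FL2) versus Alexa647 anti-CD8 (FL8), PFA-fixed / Evaluation: percent CD8+ FL2 mean versus row control / Benchmarks: naked versus QL9-loaded vesicles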
VIM-2 inh – inhibitors of Pseudomonas aeruginosa VIM-2 metallo-beta-lactamase. AID 1527. inhibition, % at 5.6 µM. 290,000 compounds, 0.89% hits. purified VIM-2, nitrocefin hydrolysis, epi-absorbance fluorescence;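 active means inhibition above the mean of all tested compounds plus 3 SD, cutoff set per screening run, cut at about 7.5% in these data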;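 further: red hydrolysis product quenches plate fluorescence so inhibitors raise well fluorescence; 0% = enzyme with DMSO and 100% = DMSO without enzyme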
p-CIP stab down – p/CIP protein destabilization. F442A p/CIP-EGFP cells, EGFP fluorescence, 16 h. decrease of EGFP signal, % at 10 µM. 290,000 compounds, 0.01% hits. Q05BA5;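 active means EGFP signal decrease of at least 30% at 10 µM or well 3 SD below plate mean, unless failing retest; inactive means the rest, including hits failing retest or dose response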
Starred values were filed as active, the others as inactive. Hits are enriched below; roughly 1.9% of the tested compounds scored in any of these assays.

Results for N#CC1=C2SCN(c3ccccc3)CN2C(=O)CC1c1c(Cl)cccc1Cl (stereo not given) ?
SUMO HTRF inh: 8.1; Fh CTSL1 inh: -1.0; IMP-1 inhibitor: -3.7; T cell HTS: inactive; VIM-2 inh: 46.2*; p-CIP stab down: -9.7

How did CCN(CC)c1ccc(/C=N/NC(=O)c2ccc3nc[nH]c3c2)cc1 do in these assays?
SUMO HTRF inh: 0.2; Fh CTSL1 inh: 4.4; IMP-1 inhibitor: -2.5; T cell HTS: 549.1; VIM-2 inh: -1.8; p-CIP stab down: 1.0

Results for C[N+](C)(C)c1ccc(/C=N/Nc2nc(Cl)c(C#N)c(Cl)c2Cl)cc1 ?
SUMO HTRF inh: 26.1; Fh CTSL1 inh: 2.6; IMP-1 inhibitor: 0.9; T cell HTS: 350.0; VIM-2 inh: 10.4*; p-CIP stab down: -8.6

Results for COc1ccccc1N(C)S(=O)(=O)c1ccc(C(=O)Nc2nc(C)c(C(C)=O)s2)cc1 ?
T cell HTS: 218.4

What do the screens show for `CCOc1ccc(NC(=O)C(=O)NCCN2CCN(C(=O)c3ccc(C)cc3)CC2)cc1`?
SUMO HTRF inh: 1.0; Fh CTSL1 inh: -3.4; IMP-1 inhibitor: -1.5; T cell HTS: 971.1; VIM-2 inh: -3.6; p-CIP stab down: -3.1

How did COc1ccc(NC(=O)Nc2c(O)ccc3ccccc23)cc1 do in these assays?
Fh CTSL1 inh: -1.6; T cell HTS: 39.3*

What do the screens show for `C=CCNC(=S)Nc1ccc2nsnc2c1`?
SUMO HTRF inh: 99.3*; Fh CTSL1 inh: -2.6; IMP-1 inhibitor: -2.1; T cell HTS: 149.7; VIM-2 inh: -0.8; p-CIP stab down: -1.9

Results for CN(c1ccc(C(=O)Nc2ccc3c(c2)OCO3)cc1)S(C)(=O)=O ?
SUMO HTRF inh: -9.6; Fh CTSL1 inh: 17.2*; IMP-1 inhibitor: -2.2; T cell HTS: 383.8; VIM-2 inh: -2.8; p-CIP stab down: -2.7

What do the screens show for `CCOC(=O)c1c[nH]c2c(C(=O)c3ccccc3)cc(Cl)cc2c1=O`?
SUMO HTRF inh: 10.2; IMP-1 inhibitor: -3.3; T cell HTS: 136.0; VIM-2 inh: 7.7*; p-CIP stab down: -1.6

What do the screens show for `COc1ccc(/C=C2\Oc3cc(OCC(=O)N4CCC[C@H]4C(=O)O)ccc3C2=O)c(OC)c1`?
SUMO HTRF inh: 0.7; Fh CTSL1 inh: 0.5; IMP-1 inhibitor: -0.9; T cell HTS: 413.6; VIM-2 inh: 0.9; p-CIP stab down: 5.5

What do the screens show for `CC(C)n1nc(C(=O)Nc2ccc3c(c2)OCO3)c2ccccc2c1=O`?
T cell HTS: 409.8

What do the screens show for `NC(=S)N/N=C/c1ccc(/C=N/NC(N)=S)cc1`?
SUMO HTRF inh: 4.8; Fh CTSL1 inh: 32.3*; IMP-1 inhibitor: -2.1; T cell HTS: 104.6; VIM-2 inh: -0.9; p-CIP stab down: -8.5

What do the screens show for `O=C1CSC(=S)N1/N=C/c1ccc2c(c1)OCCO2`?
SUMO HTRF inh: 12.1; Fh CTSL1 inh: 1.7; IMP-1 inhibitor: 1.6; T cell HTS: 331.5; VIM-2 inh: -1.1; p-CIP stab down: -1.6

Results for COc1cc(/C=C/C(=O)O)cc(S(=O)(=O)Nc2ccccc2Oc2ccccc2)c1OC ?
SUMO HTRF inh: 14.2; Fh CTSL1 inh: 20.8*; IMP-1 inhibitor: -2.7; T cell HTS: 350.9; VIM-2 inh: 1.3; p-CIP stab down: -5.6

What do the screens show for `COc1nc(NC(C)C)nc(N(C#N)CN2C(=O)c3ccccc3S2(=O)=O)n1`?
SUMO HTRF inh: 7.9; Fh CTSL1 inh: 3.7; IMP-1 inhibitor: 12.0*; T cell HTS: 158.3; VIM-2 inh: 6.8; p-CIP stab down: -5.5

What do the screens show for `CC1CCN(C(=O)c2ccc(CNc3c(N4CCCC4)c(=O)c3=O)cc2)CC1`?
SUMO HTRF inh: 8.3; Fh CTSL1 inh: 17.9*; IMP-1 inhibitor: -2.9; T cell HTS: 380.6; VIM-2 inh: -0.9; p-CIP stab down: -1.7

What do the screens show for `O=C(NC1(O)C(=O)c2ccccc2C1=O)c1ccccc1`?
SUMO HTRF inh: 83.9*; Fh CTSL1 inh: 63.9*; IMP-1 inhibitor: -0.5; T cell HTS: 161.7; VIM-2 inh: -2.5; p-CIP stab down: 7.1

Assay outcomes: PubChem BioAssay, several laboratories
